Reference: ChEMBL document CHEMBL1811814, “Synthesis and evaluation of indole, pyrazole, chromone and pyrimidine based conjugates for tumor growth inhibitory activities--development of highly efficacious cytotoxic agents” (Eur J Med Chem, 2010)

Key:
Type in all cases: functional
[1] = tested on: HCT-116; experiment: Growth inhibition of human HCT116 cells
[2] = tested on: HCT-15; experiment: Growth inhibition of human HCT15 cells
[3] = tested on: SF-268; experiment: Growth inhibition of human SF268 cells
[4] = tested on: SF-539; experiment: Growth inhibition of human SF539 cells
[5] = tested on: LOX IMVI; experiment: Growth inhibition of human LOXIMVI cells
[6] = tested on: M14; experiment: Growth inhibition of human M14 cells
[7] = tested on: MDA-MB-435; experiment: Growth inhibition of human MDA-MB-435 cells
[8] = tested on: SK-MEL-2; experiment: Growth inhibition of human SK-MEL-2 cells
[9] = tested on: SK-MEL-5; experiment: Growth inhibition of human SK-MEL-5 cells
[10] = tested on: UACC-257; experiment: Growth inhibition of human UACC257 cells
[11] = tested on: OVCAR-3; experiment: Growth inhibition of human OVCAR3 cells
[12] = tested on: OVCAR-5; experiment: Growth inhibition of human OVCAR5 cells
[13] = tested on: OVCAR-8; experiment: Growth inhibition of human OVCAR8 cells
[14] = tested on: NCI/ADR-RES; experiment: Growth inhibition of human NCI/ADR-RES cells
[15] = tested on: SK-OV-3; experiment: Growth inhibition of human SKOV3 cells
[16] = tested on: 786-0; experiment: Growth inhibition of human 786-0 cells
[17] = tested on: A498; experiment: Growth inhibition of human A498 cells
[18] = tested on: ACHN; experiment: Growth inhibition of human ACHN cells
[19] = tested on: TK-10; experiment: Growth inhibition of human TK10 cells
[20] = tested on: UO-31; experiment: Growth inhibition of human UO31 cells
[21] = tested on: PC-3; experiment: Growth inhibition of human PC3 cells
[22] = tested on: MDA-MB-231; experiment: Growth inhibition of human MDA-MB-231 cells
[23] = tested on: BT-549; experiment: Growth inhibition of human BT549 cells
[24] = tested on: HOP-62; experiment: Growth inhibition of human HOP62 cells assessed tumor cell growth at 10^-5 M; set-up: scale not given: the % may be the effect or the level left
Summary of the method: (§1)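 NCI 60-human-tumor-cell-line panel screen. Each compound was tested at a single concentration of 10^-5 M, and percent growth of tumor cells was recorded for each cell line. Growth inhibition was expressed from these percent-growth values.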

[25] = tested on: HOP-92; experiment: Growth inhibition of human HOP92 cells assessed tumor cell growth at 10^-5 M; set-up: scale not given: the % may be the effect or the level left; summary of the method: as §1
[26] = tested on: NCI-H23; experiment: Growth inhibition of human NCI-H23 cells assessed tumor cell growth at 10^-5 M; set-up: scale not given: the % may be the effect or the level left; summary of the method: as §1
[27] = tested on: NCI-H322M; experiment: Growth inhibition of human NCI-H322M cells assessed tumor cell growth at 10^-5 M; set-up: scale not given: the % may be the effect or the level left; summary of the method: as §1
[28] = tested on: NCI-H460; experiment: Growth inhibition of human NCI-H460 cells assessed tumor cell growth at 10^-5 M; set-up: scale not given: the % may be the effect or the level left; summary of the method: as §1
[29] = tested on: HCT-116; experiment: Growth inhibition of human HCT116 cells assessed tumor cell growth at 10^-5 M; set-up: scale not given: the % may be the effect or the level left; summary of the method: as §1
[30] = tested on: HCT-15; experiment: Growth inhibition of human HCT15 cells assessed tumor cell growth at 10^-5 M; set-up: scale not given: the % may be the effect or the level left; summary of the method: as §1
[31] = tested on: SW-620; experiment: Growth inhibition of human SW620 cells assessed tumor cell growth at 10^-5 M; set-up: scale not given: the % may be the effect or the level left
Summary of the method: (§2)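 Single-dose screen at 10^-5 M across the 60 human tumor cell line panel, run to NCI standards. The value is the percent growth of each cell line in the presence of compound. Compounds active at this dose moved on to five-concentration testing (10^-4 to 10^-8 M).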

[32] = tested on: SF-295; experiment: Growth inhibition of human SF295 cells assessed tumor cell growth at 10^-5 M; set-up: scale not given: the % may be the effect or the level left; summary of the method: as §1
[33] = tested on: SF-539; experiment: Growth inhibition of human SF539 cells assessed tumor cell growth at 10^-5 M; set-up: scale not given: the % may be the effect or the level left; summary of the method: as §1
[34] = tested on: MDA-MB-435; experiment: Growth inhibition of human MDA-MB-435 cells assessed tumor cell growth at 10^-5 M; set-up: scale not given: the % may be the effect or the level left; summary of the method: as §1
[35] = tested on: SK-MEL-2; experiment: Growth inhibition of human SK-MEL-2 cells assessed tumor cell growth at 10^-5 M; set-up: scale not given: the % may be the effect or the level left; summary of the method: as §1
[36] = tested on: SK-MEL-28; experiment: Growth inhibition of human SK-MEL-28 cells assessed tumor cell growth at 10^-5 M; set-up: scale not given: the % may be the effect or the level left; summary of the method: as §1
[37] = tested on: UACC-257; experiment: Growth inhibition of human UACC257 cells assessed tumor cell growth at 10^-5 M; set-up: scale not given: the % may be the effect or the level left; summary of the method: as §2
[38] = tested on: OVCAR-3; experiment: Growth inhibition of human OVCAR3 cells assessed tumor cell growth at 10^-5 M; set-up: scale not given: the % may be the effect or the level left; summary of the method: as §1
[39] = tested on: OVCAR-4; experiment: Growth inhibition of human OVCAR4 cells assessed tumor cell growth at 10^-5 M; set-up: scale not given: the % may be the effect or the level left; summary of the method: as §1
[40] = tested on: OVCAR-8; experiment: Growth inhibition of human OVCAR8 cells assessed tumor cell growth at 10^-5 M; set-up: scale not given: the % may be the effect or the level left; summary of the method: as §1
[41] = tested on: NCI/ADR-RES; experiment: Growth inhibition of human NCI/ADR-RES cells assessed tumor cell growth at 10^-5 M; set-up: scale not given: the % may be the effect or the level left; summary of the method: as §1
[42] = tested on: 786-0; experiment: Growth inhibition of human 786-0 cells assessed tumor cell growth at 10^-5 M; set-up: scale not given: the % may be the effect or the level left; summary of the method: as §1
[43] = tested on: SN12C; experiment: Growth inhibition of human SN12C cells assessed tumor cell growth at 10^-5 M; set-up: scale not given: the % may be the effect or the level left; summary of the method: as §1
[44] = tested on: PC-3; experiment: Growth inhibition of human PC3 cells assessed tumor cell growth at 10^-5 M; set-up: scale not given: the % may be the effect or the level left; summary of the method: as §1
[45] = tested on: DU-145; experiment: Growth inhibition of human DU145 cells assessed tumor cell growth at 10^-5 M; set-up: scale not given: the % may be the effect or the level left; summary of the method: as §1
[46] = Growth inhibition of human Hs 578T cells assessed tumor cell growth at 10^-5 M; set-up: scale not given: the % may be the effect or the level left; summary of the method: as §1
[47] = tested on: BT-549; experiment: Growth inhibition of human BT549 cells assessed tumor cell growth at 10^-5 M; set-up: scale not given: the % may be the effect or the level left; summary of the method: as §1
[48] = tested on: K562; experiment: Growth inhibition of human K562 cells
[49] = tested on: MOLT-4; experiment: Growth inhibition of human MOLT4 cells
[50] = Growth inhibition of human RPMI8266 cells
[51] = tested on: A549; experiment: Growth inhibition of human A549 cells
[52] = tested on: EKVX; experiment: Growth inhibition of human EKVX cells
[53] = tested on: NCI-H322M; experiment: Growth inhibition of human NCI-H322M cells
[54] = tested on: COLO 205; experiment: Growth inhibition of human COLO205 cells
[55] = read-out: LC50 (the source's name)

## O=C1/C(=C\c2ccccn2)c2ccccc2N1c1c(Cl)cccc1Cl
[1]
  GI50: 1.7 µM
[1]; [55]
  CC50: 6.9 µM
[2]
  GI50: 2 µM
[2]; [55]
  CC50: 28.8 µM
[3]
  GI50: 3.6 µM
[3]; [55]
  CC50: 40.7 µM
[4]
  GI50: 2.4 µM
[4]; [55]
  CC50: > 100 µM
[5]
  GI50: 1.7 µM
[5]; [55]
  CC50: 6.4 µM
[6]
  GI50: 1.7 µM
[6]; [55]
  CC50: 7.7 µM
[7]
  GI50: 1.8 µM
[7]; [55]
  CC50: 61.6 µM
[8]
  GI50: 2.3 µM
[8]; [55]
  CC50: 24.5 µM
[9]
  GI50: 1.6 µM
[9]; [55]
  CC50: 5.7 µM
[10]
  GI50: 1.7 µM
[10]; [55]
  CC50: 18.2 µM
[11]
  GI50: 1.7 µM
[11]; [55]
  CC50: 6.9 µM
[12]
  GI50: 2.4 µM
[12]; [55]
  CC50: > 100 µM
[13]
  GI50: 2.1 µM
[13]; [55]
  CC50: > 100 µM
[14]
  GI50: 3 µM
[14]; [55]
  CC50: > 100 µM
[15]
  GI50: 3.4 µM
[15]; [55]
  CC50: 74.1 µM
[16]
  GI50: 1.9 µM
[16]; [55]
  CC50: 6.6 µM
[17]
  GI50: 2.9 µM
[17]; [55]
  CC50: 72.4 µM
[18]
  GI50: 1.8 µM
[18]; [55]
  CC50: 7.2 µM
[19]
  GI50: 3 µM
[19]; [55]
  CC50: 50.1 µM
[20]
  GI50: 1.4 µM
[20]; [55]
  CC50: 6 µM
[21]
  GI50: 2.2 µM
[21]; [55]
  CC50: 93.3 µM
[22]
  GI50: 2 µM
[22]; [55]
  CC50: 29.5 µM
[23]
  GI50: 2.4 µM
[23]; [55]
  CC50: 23.4 µM
[24]
  Activity: 5.17%
[25]
  Activity: -7.93%
[26]
  Activity: 12.97%
[27]
  Activity: 61.39%
[28]
  Activity: -29.25%
[29]
  Activity: -94.37%
[30]
  Activity: 12.58%
[31]
  Activity: -56.9%
[32]
  Activity: 12.33%
[33]
  Activity: 1.27%
[34]
  Activity: -5.05%
[35]
  Activity: 48.8%
[36]
  Activity: -10.05%
[37]
  Activity: 59.3%
[38]
  Activity: 27.36%
[39]
  Activity: -7.46%
[40]
  Activity: 4.47%
[41]
  Activity: -26.73%
[42]
  Activity: -81.44%
[43]
  Activity: 18.08%
[44]
  Activity: 31.44%
[45]
  Activity: -0.09%
[46]
  Activity: 22.94%
[47]
  Activity: -17.72%
[48]
  GI50: 3.9 µM
[48]; [55]
  CC50: > 100 µM
[49]
  GI50: 4.4 µM
  LC50: > 100 µM
[50]
  GI50: 2.2 µM
[50]; [55]
  CC50: > 100 µM
[51]
  GI50: 1.9 µM
[51]; [55]
  CC50: 43.6 µM
[52]
  GI50: 2 µM
[52]; [55]
  CC50: > 100 µM
[53]
  GI50: 2.8 µM
[53]; [55]
  CC50: 28.8 µM
[54]
  GI50: 2.3 µM
  LC50: > 100 µM
